# Results from ChEMBL document CHEMBL1136715, “Modifications of the ethanolamine head in N-palmitoylethanolamine: synthesis and evaluation of new agents interfering with the metabolism of anandamide” (J Med Chem, 2003).
# What was measured:
# [1] = organism: Rattus norvegicus; test: Tested for percent inhibition of AEA (N-arachidonoylethanolamine) metabolism in rat brain homogenates using [3H]anandamide as the labeled substrate at 100 uM; type: functional
# [2] = target: Cannabinoid receptor 2 (Homo sapiens) (UniProt P34972); test: Percent inhibition of specific binding of [3H]WIN-55212-2 towards human cannabinoid receptor 2 from Chinese hamster ovary cell membranes at the concentration of 10 uM
# In short: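 Membranes (40 μg) from human CB2-transfected CHO cells (Ham's F12, 10% FBS, G418) were incubated with 1 nM [3H]-WIN 55,212-2 for 1 h at 30 °C in 50 mM Tris-HCl/MgCl2/EDTA, pH 7.4, with 50 μM PMSF. Bound radioligand was collected on 0.5% PEI-pretreated GF/B filters and counted by liquid scintillation.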
# [3] = target: Cannabinoid receptor 1 (Homo sapiens) (UniProt P21554); test: Percent inhibition of specific binding of [3H]CP-55940 towards human cannabinoid receptor 1 from Chinese hamster ovary cell membranes at the concentration of 10 uM
# In short: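 Membranes (40 μg) from CHO cells stably expressing human CB1 (grown in Ham's F12, 10% FBS, G418) were incubated with 1 nM [3H]-CP55,940 for 1 h at 30 °C in 50 mM Tris-HCl with MgCl2 and EDTA, pH 7.4, plus 50 μM PMSF. Nonspecific binding was defined with 10 μM HU-210. Filtration was on PEI-treated GF/B filters, followed by scintillation counting.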
# [4] = organism: Rattus norvegicus; test: Percent inhibition of AEA (N-arachidonoylethanolamine) metabolism in rat brain homogenates using [3H]anandamide as the labeled substrate.; type: functional; set-up: concentration or dose not given beside the values; details: dose or concentration not given here
# In short: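 Rat brain membranes with test compound or ethanol carrier and [3H]-AEA (2 μM final) in 10 mM Tris-HCl, 1 mM EDTA, 1% w/v fatty-acid-free BSA, pH 7.6, for 10 min at 37 °C. Ice plus chloroform/methanol (1:1) stopped the reaction, and the methanol/buffer phase was counted with quench correction. Blanks used water in place of homogenate. Values come from at least three experiments.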
# [5] = organism: Rattus norvegicus; test: Inhibition of AEA (N-arachidonoylethanolamine) metabolism using rat brain homogenates at pH 9 using [3H]anandamide as the labeled substrate; type: functional; details: dose or concentration not given here
# In short: (§1)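 Rat brain membranes (adult, minus cerebellum) were homogenized in 20 mM HEPES pH 7.0 with 1 mM MgCl2, washed, preincubated 15 min at 37 °C, and stored at -70 °C. Incubation was with [3H]-AEA (2 μM final) for 10 min at 37 °C at pH 6 or pH 9. Chloroform/methanol stopped the reaction, and [3H]-ethanolamine in the aqueous phase was counted. pI50 and maximal inhibition came from 3–5 experiments (three homogenate preparations) over 3–100 μM (seven concentrations).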
# [6] = organism: Rattus norvegicus; test: Inhibition of AEA (N-arachidonoylethanolamine) metabolism using rat brain homogenates at pH 6 using [3H]-anandamide as the labeled substrate; type: functional; details: dose or concentration not given here; in short: as §1
# [7] = organism: Rattus norvegicus; test: Inhibition of AEA (N-arachidonoylethanolamine) metabolism using rat brain homogenates at pH 6 and at the concentration of 50 uM using [3H]anandamide as the labeled substrate; type: functional
# Cannabinoid receptor 2 (Homo sapiens), sequence (P34972 whole entry): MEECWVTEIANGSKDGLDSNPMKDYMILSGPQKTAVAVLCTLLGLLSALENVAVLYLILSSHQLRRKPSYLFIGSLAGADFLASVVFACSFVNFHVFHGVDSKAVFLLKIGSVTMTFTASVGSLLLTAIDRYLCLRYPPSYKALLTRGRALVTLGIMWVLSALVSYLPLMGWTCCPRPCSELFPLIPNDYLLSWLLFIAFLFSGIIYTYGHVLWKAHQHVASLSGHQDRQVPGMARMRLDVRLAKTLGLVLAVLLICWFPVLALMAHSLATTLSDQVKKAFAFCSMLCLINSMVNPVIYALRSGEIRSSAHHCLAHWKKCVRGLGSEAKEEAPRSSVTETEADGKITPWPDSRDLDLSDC
# Cannabinoid receptor 1 (Homo sapiens), sequence (P21554 whole entry): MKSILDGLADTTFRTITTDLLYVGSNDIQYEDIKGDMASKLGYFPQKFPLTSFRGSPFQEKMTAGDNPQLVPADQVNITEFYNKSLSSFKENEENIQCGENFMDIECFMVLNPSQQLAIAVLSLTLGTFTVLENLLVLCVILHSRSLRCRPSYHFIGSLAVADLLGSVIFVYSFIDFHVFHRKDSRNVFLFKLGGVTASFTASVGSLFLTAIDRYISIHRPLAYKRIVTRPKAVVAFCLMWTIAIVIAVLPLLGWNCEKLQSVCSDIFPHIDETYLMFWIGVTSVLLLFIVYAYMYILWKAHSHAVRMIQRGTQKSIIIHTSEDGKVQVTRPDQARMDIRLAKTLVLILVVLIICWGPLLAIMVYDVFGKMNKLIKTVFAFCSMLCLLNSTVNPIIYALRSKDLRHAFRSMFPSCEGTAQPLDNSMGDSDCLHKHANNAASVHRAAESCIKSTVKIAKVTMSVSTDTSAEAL
inhibition [2],inhibition [3],Structure (SMILES),inhibition [1],inhibition [4],inhibition [5],inhibition [6],inhibition [7]
2.7%,3.3%,CCCCCCCCCCCCCCCC(=O)N(CC)CC,2%,–,–,–,–
12.9%,11.7%,CCCCCCCCCCCCCCCC(N)=O,–,51%,–,–,–
6.1%,14.4%,CCCCCCCCCCCCCCCC(=O)NCCC,–,49%,–,–,–
9.5%,27.1%,CCCCCCCCCCCCCCCC(=O)NC1CCCC1,43%,–,–,–,–
6.4%,15%,CCCCCCCCCCCCCCCC(=O)NCCCO,–,61%,81%,45%,–
4.1%,7.3%,CCCCCCCCCCCCCCCC(=O)NCC(=O)OC,–,100%,100%,75%,–
12.9%,19.6%,CCCCCCCCCCCCCCCC(=O)NCCCC,–,24%,–,–,–
6.4%,0.3%,CCCCCCCCCCCCCCCC(=O)N(C)C,30%,–,–,–,–
15.1%,35.8%,CCCCCCCCCCCCCCCC(=O)NCCBr,–,41%,–,–,–
3.9%,8.2%,CCCCCCCCCCCCCCCC(=O)NCCF,6%,–,–,–,–
0.7%,4.8%,CCCCCCCCCCCCCCCC(=O)NCc1ccc(C)cc1,–,100%,–,–,–
2%,24.6%,CCCCCCCCCCCCCCCC(=O)NC(C)(C)C,–,0%,–,–,–
8.9%,18.5%,CCCCCCCCCCCCCCCC(=O)NCC(C)C,–,6%,–,–,–
7.8%,13.3%,C=CCNC(=O)CCCCCCCCCCCCCCC,–,67%,–,–,–
13.5%,25.2%,CCCCCCCCCCCCCCCC(=O)NCCCl,–,48%,–,–,–
6.7%,15.7%,CCCCCCCCCCCCCCCC(=O)NC(C)(C)CO,–,0%,–,–,–
5.2%,18.1%,CCCCCCCCCCCCCCCC(=O)NOC,–,46%,–,–,–
–,2.5%,CCCCCCCCCCCCCCCC(=O)NC,–,100%,–,–,–
14.3%,30.6%,CCCCCCCCCCCCCCCC(=O)NCCCCl,–,27%,–,–,–
10%,2.8%,CCCCCCCCCCCCCCCC(=O)NCC,–,72%,–,–,–

# Continued, compound first:
Structure (SMILES),inhibition [2],inhibition [3],inhibition [1],inhibition [4],inhibition [5],inhibition [6],inhibition [7]
CCCCCCCCCCCCCCCC(=O)NC1CCCCC1,–,–,11%,–,–,–,–
CCCCCCCCCCCCCCCC(=O)Nc1ccccc1O,2.7%,10.8%,53%,–,–,–,–
CCCCCCCCCCCCCCCC(=O)NCc1ccc(OC)cc1,3.7%,25.4%,29%,–,–,–,–
CCCCCCCCCCCCCCCC(=O)NC(c1ccccc1)c1ccccc1,1.1%,2.2%,0%,–,–,–,–
CCCCCCCCCCCCCCCC(=O)Nc1ccc2ccccc2c1,0.1%,0.7%,–,28%,–,–,–
CCCCCCCCCCCCCCCC(=O)Nc1ccccc1C,6.5%,4.9%,–,31%,–,–,–
CCCCCCCCCCCCCCCNC(=O)COC(C)=O,6%,16%,–,87%,–,–,–
CCCCCCCCCCCCCCCC(=O)Nc1cccc(O)c1,3.9%,40.9%,51%,–,–,–,–
CCCCCCCCCCCCCCCC(=O)Nc1ccccc1,0.5%,2.8%,–,18%,–,–,–
CCCCCCCCCCCCCCCC(=O)NC(C)C,–,–,–,61%,39%,–,4%
CCCCCCCCCCCCCCCC(=O)Nc1ccc(C)cc1,6.5%,2.8%,0%,–,–,–,–
CCCCCCCCCCCCCCCC(=O)NCCc1ccccc1,1.3%,22.8%,19%,–,–,–,–
CCCCCCCCCCCCCCCC(=O)NCCO,–,–,–,78%,100%,62%,–
CCCCCCCCCCCCCCCC(=O)NC1CC1,16.3%,12.8%,–,57%,–,–,–
CCCCCCCCCCCCCCCC(=O)Nc1ccc(Cl)cc1,7.4%,11.1%,–,11%,–,–,–
CCCCCCCCCCCCCCCC(=O)Nc1ccc(O)cc1,5%,44.8%,55%,–,–,–,–
CCCCCCCCCCCCCCCC(=O)N1CCOCC1,4.2%,15.5%,6%,–,–,–,–
